Screening results as filed in PubChem BioAssay.
Hits are enriched below; roughly 1.9% of the tested compounds scored in any of these assays.
VIM-2 inh: VIM-2 metallo-beta-lactamase inhibitors, primary screen, biochemical, epi-absorbance readout, Pseudomonas aeruginosa enzyme. purified VIM-2, nitrocefin hydrolysis, epi-absorbance fluorescence. inhibition, % at 5.6 µM. 0.89% of 290,000 active;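 active = inhibition above the mean of all tested compounds plus 3 SD, cutoff set per screening run, cut at about 7.5% in these data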;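 note: red hydrolysis product quenches plate fluorescence so inhibitors raise well fluorescence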
IMP-1 inh: IMP-1 metallo-beta-lactamase inhibitors, primary screen, biochemical, epi-absorbance readout, Pseudomonas aeruginosa enzyme; metallo-beta-lactamase IMP-1 (Pseudomonas aeruginosa); purified IMP-1, nitrocefin hydrolysis, epi-absorbance fluorescence; inhibition, % at 5.6 µM; 0.45% of 290,000 active; AID 1556, 2009;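 active = inhibition above the mean plus 3 SD of all compounds in the same screening run, cut at about 4.5% in these data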
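System: purified IMP-1 / Input: IMP-1 dispensed at 0.2 nM / Medium: 50 mM HEPES pH 7.1, 50 µM ZnSO4, 0.05% Brij 35 / Timing: 15 min enzyme–compound preincubation, then 25 min nitrocefin reaction, 25 °C / Technique: plate fluorescence quenching by hydrolysis product, ex 480/em 530 nm / Repeats: singlicate testing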
HCV NS3 hel inh: inhibitors of HCV NS3 helicase, primary screen, biochemical, Cy5 molecular beacon fluorescence | Hepatitis C virus NS3 helicase | NS3 helicase DNA unwinding | inhibition, % at 10.9 µM | 0.56% of 290,000 active;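 active = inhibition above the mean of all tested compounds plus 3 SD, set per campaign, cut at about 35% in these data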
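System: NS3 helicase fragment of HCV / Schedule: 1 h at 25 °C / Control set: DMSO alone as 0% and 110 µM thioflavine S as 100% / Reagent: Cy5/quencher beacon DNA duplex and ATP to start / Technique: Cy5 fluorescence / Replication: singlicate / Evaluation: % inhibition of end-to-start signal ratio versus controls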
DNA FID counter: compounds displacing fluorescent DNA intercalator, primary screen, artefact control for HCV NS3 helicase inhibitor project, biochemical, FID fluorescence | DNA fluorescent intercalator displacement | inhibition, % at 7.9 µM | 0.17% of 290,000 active; in the data active = inhibition above about 37%;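 note: higher means more ethidium bromide displaced from hairpin DNA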
Hits are given with their value; 0 = inactive.

SMILES	VIM-2 inh	IMP-1 inh	HCV NS3 hel inh	DNA FID counter
CS(=O)(=O)c1nsc2nc(=O)c(/C=C3\C=Nc4ccccc43)c(N)n12	0	0	0	0
CSc1nc(Cl)c(Cc2ccc(OC(C)C)cc2)c(N2CCOCC2)n1	0	0	0	0
COc1ccc(-c2cc(-c3cc(F)ccc3O)[nH]n2)cc1OC	0	5.2	0	0
c1ccc(CN2CCC(Nc3nc(-c4ccccc4)nc4ccccc34)CC2)cc1	0	0	0	42.4
CCOC(=O)COc1ccc(S(=O)(=O)Nc2ccc(C)cc2)cc1	0	0	0	0
COC(=O)c1cc(NCc2ccccc2F)ccc1N1CCOCC1	0	15	0	0
CCN1CCN(c2ccc(NC(=O)CCc3c(C)nc4c(-c5ccccc5)c(C)nn4c3C)cc2)CC1	0	4.9	0	41
Cc1cc(S(=O)(=O)N2CCN(c3c(C)cccc3C)CC2)ccc1F	0	0	0	0
CCOC(=O)c1ccccc1N/C=C1\CCCC1=O	12	0	0	0
CCOc1ccc2nc(N(CCCN(C)C)C(=O)c3ccc4c(c3)CCCC4)sc2c1	0	0	0	39.0
O=C(Cn1[nH]c(=O)c2ccccc2c1=O)NC1CCCCCC1	0	0	0	0
O=C(O)COc1ccc(Br)cc1/C=C1/SC(=O)N(CC(=O)N2CCCC2)C1=O	0	43	0	0
CCOc1ccc(C(=O)c2ccccc2C(=O)O)cc1OCC	0	0	0	0
O=c1cc(CO)oc(CN2CCCC2)c1O	0	8.3	0	0
Cc1cc(-c2[nH]nc3c2C(c2cccc(O)c2)C(C#N)=C(N)O3)c(C)s1 (configuration not stated)	0	6.8	0	0
O=C(NN1C(=O)CSC1=S)C(=O)NN1C(=O)CSC1=S	0	18	0	0
O=C(NCCCn1ccnc1)c1cc2c(ccc3ccccc32)o1	0	0	0	0
CC(C)CCn1c(=O)c2sccc2n2c(CCCC(=O)N3CCN(c4ccccn4)CC3)nnc12	8.6	0	0	0
CN(C)CCCNc1cc(-c2ccccc2)nc2cc(-c3cccc(F)c3)nn12	0	0	0	40
Cc1sc(-c2ccncc2)nc1OC(=O)c1ccc(F)cc1F	0	10	0	0
COC(=O)c1c(-c2ccc(C)cc2)csc1NC(=O)c1c(-c2ccccc2)noc1C	0	0	0	0
Cc1ccc(OCCOC(=O)c2sc(=S)n(C)c2C)cc1	0	0	0	0
CCOc1ccc(NCc2cccn2-c2nnc(N3CCC(C(=O)NCCCN4CC(C)CC(C)C4)CC3)s2)cc1 (configuration not stated)	0	0	0	38
CN(Cc1ccccc1)C(=O)c1[nH]cnc1C(=O)NCC(=O)OCc1ccccc1	0	0	0	0
Cc1ccc(C(=O)NC(=O)OCCn2c(C)cnc2[N+](=O)[O-])cc1	0	0	0	0
SMILES	VIM-2 inh	IMP-1 inh	HCV NS3 hel inh	DNA FID counter
Cc1ncc(CO)c2c1Oc1nc(-c3ccccc3)nc(SCC(=O)N(C)c3ccccc3)c1C2	0	7.9	0	0
O=C(NCCCn1ccnc1)C(=O)NCC1OCCN1S(=O)(=O)c1ccc2c(c1)OCCO2 (configuration not stated)	0	5.1	0	0
CCCn1nc(C(=O)OCn2nnc3ccccc3c2=O)c2ccccc2c1=O	0	0	0	0
Cc1ccccc1C(=O)Nc1cc(NC(=O)c2ccccc2C)cc(C(=O)O)c1	0	0	0	0
CN(C)c1ccc(/C=C/C(=O)c2cccc(Br)c2)cc1	0	8.3	0	0
CCCc1cc(NCC2CCCO2)n2c(nc3ccccc32)c1C#N (configuration not stated)	8.7	0	0	0
O=C(Nc1c2ccccc2nc2ccccc12)C(Cl)(Cl)Cl	0	0	0	38
Cn1c(N=Nc2ccc(N3CCOCC3)cc2)[n+](C)c2ccccc21	0	0	0	59
CCOc1ccc(N=Cc2c(C)[nH]n(-c3nc4ccccc4[nH]3)c2=O)cc1	0	7.2	0	0
CCCc1cc2c(=O)n(NC(=O)c3nn(C)cc3[N+](=O)[O-])c(C)nc2s1	0	0	0	0
CCCN1CCN(CCCNC(=O)c2cc3c(=O)oc4ccc(C)cc4c3s2)CC1	12	0	0	0
Cc1cccc(N2CCN(C(=S)Nc3ccc4nc(N5CCN(C)CC5)cc(C)c4c3)CC2C)c1 (configuration not stated)	0	0	0	47
[O-]/C(=C(\C(=S)NCc1ccco1)[n+]1ccccc1)c1ccccc1Br	0	4.8	0	0
Cc1ccccc1OCCSc1nc2ccccc2n1CCC(=O)O	0	0	0	0
c1csc(-c2nc(NCCCN3CCOCC3)c3ccccc3n2)c1	0	0	0	61
CCOC(=O)c1cc(CC)sc1NC(=O)COC(=O)c1cc[n+]([O-])cc1	0	0	0	0
Cc1cccc(N(CC(=O)NCCSCc2ccco2)S(=O)(=O)c2ccccc2)c1	0	0	0	0
O=c1c2ccccc2oc2ccc(NCCCn3ccnc3)cc12	11	0	0	0
COc1cccc(NC(=O)COc2ccc(C(=S)N3CCN(C)CC3)cc2OC)c1	8.3	0	0	0
CN(C)CCN(Cc1ccco1)C(=O)c1oc2ccccc2c1NC(=O)COc1ccccc1	0	0	0	38.1
O=C(Nc1ccccc1OCc1ccccc1)c1ccccc1Br	0	0	0	0
Cc1cc(=O)nc2c3ccccc3n(CC(=O)Nc3ccccc3Br)n12	0	0	0	0
C(=N\Nc1nncc2ccccc12)/c1ccccn1	0	6.5	0	0
COc1ccccc1N1CCN(C2CCCN(C(=O)CCc3ccccn3)C2)CC1 (configuration not stated)	0	0	0	0
Cc1ccc(O)c(NC(=O)c2cc3nc4c(c(C(F)(F)F)n3n2)CCc2ccccc2-4)c1	0	0	0	0
Clc1ccc(-c2nc(NCCCN3CCOCC3)c3ccccc3n2)cc1	0	0	0	48
